Source: PubChem BioAssay (The Scripps Research Institute Molecular Screening Center)
Compounds with a hit are over-represented: about 0.99% of the library has one in this group of screens.
PME-1 inh: blocks human protein phosphatase methylesterase 1; 320,000 compounds, 0.53% hits; inhibition, % at 5.9 µM; AID 2130; recombinant PME-1, FP-Rh probe fluorescence polarization;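 active = inhibition above the campaign mean of all compounds plus 3 SD, cut at about 26% in these data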;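 also: competitive labeling of PME-1 active site by serine hydrolase directed probe; inhibitors block probe labeling so polarization falls and inhibition rises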
LYPLA1 counter: blocks human lysophospholipase 1, a PME1 counter-screen; O75608; inhibition, % at 5.9 µM; AID 2174; 320,000 compounds, 0.16% hits; recombinant LYPLA1, FP-Rh probe fluorescence polarization;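 active = inhibition above the mean of all tested compounds plus 3 SD, set per campaign, cut at about 14% in these data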;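 also: inhibitors block serine hydrolase probe labeling of LYPLA1 so polarization falls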
Target sequence (O75608 whole entry, looked up): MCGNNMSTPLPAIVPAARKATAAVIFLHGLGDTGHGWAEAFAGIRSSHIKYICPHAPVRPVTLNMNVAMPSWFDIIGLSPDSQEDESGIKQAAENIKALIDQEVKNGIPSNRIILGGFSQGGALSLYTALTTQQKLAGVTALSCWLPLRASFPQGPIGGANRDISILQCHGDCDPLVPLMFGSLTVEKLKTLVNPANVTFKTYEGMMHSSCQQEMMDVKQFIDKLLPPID
RBBP9 inh: human RBBP9 hydrolase inhibition; recombinant RBBP9, FP-Rh probe fluorescence polarization; inhibition, % at 7.94 µM; 220,000 compounds, 0.2% hits;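 active = inhibition above the campaign mean of all tested compounds plus 3 SD, cut at about 14% in these data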
Target sequence (O75884 whole entry, looked up): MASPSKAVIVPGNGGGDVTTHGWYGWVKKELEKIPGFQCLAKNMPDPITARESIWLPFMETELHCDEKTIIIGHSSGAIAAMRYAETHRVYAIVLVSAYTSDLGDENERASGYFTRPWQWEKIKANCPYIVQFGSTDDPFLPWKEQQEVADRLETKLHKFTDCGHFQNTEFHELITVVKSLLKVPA
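System: RBBP9 protein / Buffer or medium: Tris/NaCl buffer pH 8.0 with 0.1% Pluronic / Probe or stimulus: Serine-hydrolase probe FP-Rh, 375 nM pre-mixing / Dosing: 7.94 µM single dose, 0.794% DMSO / Times: enzyme-compound preincubation 30 min, then probe labeling 45 min, 25 °C / Technique: fluorescence polarization (mP), excitation 525 nm, emission 598 nm / Replication: singlicate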
Fam108B counter: Fam108B inhibition, counter-screen for RBBP9 inhibitors. recombinant Fam108B, FP-Rh probe fluorescence polarization. inhibition, % at 9.51 µM. 300,000 compounds, 0.33% hits;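 active = inhibition above the screen mean inhibition plus 3 SD, computed separately per campaign, cut at about 18% in these data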;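 also: inhibitors lower polarization as less probe binds the enzyme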
LYPLA2 counter: blocks human lysophospholipase 2, a PME1 counter-screen; O95372; recombinant LYPLA2, FP-Rh probe fluorescence polarization; inhibition, % at 5.9 µM; 320,000 compounds, 0.38% hits;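 active = inhibition above the screen-wide mean plus 3 SD, limit set per campaign, cut at about 26% in these data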
Target sequence (O95372 whole entry, looked up): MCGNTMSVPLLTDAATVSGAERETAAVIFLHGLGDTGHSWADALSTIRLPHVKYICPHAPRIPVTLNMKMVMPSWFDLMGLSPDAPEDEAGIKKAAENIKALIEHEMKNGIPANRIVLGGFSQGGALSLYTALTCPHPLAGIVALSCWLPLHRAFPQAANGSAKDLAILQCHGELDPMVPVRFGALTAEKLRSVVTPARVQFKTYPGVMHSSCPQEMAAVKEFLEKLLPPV
Fam108b confirm: Fam108b (mouse) hydrolase inhibition, confirmation assay. 930 compounds, 44% hits. shares compounds with Fam108B counter. AID 1978. recombinant Fam108b, FP-Rh probe fluorescence polarization. inhibition, % at 9.51 µM;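 active = inhibition above a limit from the primary screen, the mean over all compounds plus 3 SD, cut at about 19% in these data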;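 also: inhibitors free the probe so polarization falls as inhibition rises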
Fam108b inh: mouse ABHD17B inhibition | shares compounds with Fam108B counter | AID 588649 | inhibition, % at 20 µM | 260 compounds, 44% hits | recombinant Fam108b, gel-based ABPP, fluorophosphonate probe; in the data active = inhibition above about 40%
Numbers stand for hits.

How did COc1ccc(C(=O)N/N=C(\C)c2ccc3c(c2)C2C=CCC2C(c2ccccc2)N3)cc1 (stereo not drawn) do in these assays?
PME-1 inh: inactive; LYPLA1 counter: inactive; RBBP9 inh: inactive; Fam108B counter: 20; LYPLA2 counter: inactive; Fam108b confirm: inactive

How did O=C(CSCC(=O)Nc1ccccc1)N/N=C/c1c(O)ccc2ccccc12 do in these assays?
PME-1 inh: inactive; LYPLA1 counter: inactive; RBBP9 inh: inactive; Fam108B counter: inactive; LYPLA2 counter: inactive

Results for O=[N+]([O-])c1ccc(O)c(-c2nc(-c3ccccc3)c(-c3cccs3)[nH]2)c1 ?
PME-1 inh: inactive; LYPLA1 counter: inactive; RBBP9 inh: inactive; Fam108B counter: 26; LYPLA2 counter: inactive; Fam108b confirm: inactive

What do the screens show for `O=C(NN1C(=O)/C(=C/C=C/c2ccco2)SC1=S)c1ccncc1`?
PME-1 inh: inactive; LYPLA1 counter: inactive; RBBP9 inh: inactive; Fam108B counter: 41; LYPLA2 counter: inactive; Fam108b confirm: inactive

Results for Oc1ccccc1N=N/C(=N/Nc1ccccc1O)c1ccccc1 ?
PME-1 inh: inactive; LYPLA1 counter: inactive; Fam108B counter: inactive; LYPLA2 counter: inactive

Results for COc1ccc(-c2cc(-c3ccc(OC)c(OC)c3)n[nH]2)c(O)c1 ?
PME-1 inh: inactive; LYPLA1 counter: inactive; RBBP9 inh: inactive; Fam108B counter: 20; LYPLA2 counter: inactive; Fam108b confirm: inactive

How did CCOc1cc(-c2nc(-c3ccccc3)c(-c3cc([N+](=O)[O-])ccc3C)[nH]2)ccc1O do in these assays?
PME-1 inh: inactive; LYPLA1 counter: inactive; RBBP9 inh: inactive; Fam108B counter: 21; LYPLA2 counter: inactive; Fam108b confirm: inactive

How did Cc1cc(N/N=C\c2ccccc2)nc(-c2ccccc2O)n1 do in these assays?
PME-1 inh: inactive; LYPLA1 counter: inactive; RBBP9 inh: inactive; Fam108B counter: inactive; LYPLA2 counter: inactive

How did CC(C)C(C(=O)O)N1C(=O)/C(=C/c2cccn2C)SC1=S (stereo not drawn) do in these assays?
PME-1 inh: inactive; LYPLA1 counter: inactive; RBBP9 inh: inactive; Fam108B counter: inactive; LYPLA2 counter: inactive

How did CN(C)C(=O)c1ccc(NC(=O)CC2SC(N3CCCC3)=NC2=O)cc1 (stereo not drawn) do in these assays?
PME-1 inh: inactive; LYPLA1 counter: inactive; Fam108B counter: inactive; LYPLA2 counter: inactive

What do the screens show for `C=CCOc1c(/C=N\NC(N)=O)cccc1OC`?
PME-1 inh: inactive; LYPLA1 counter: inactive; RBBP9 inh: inactive; Fam108B counter: inactive; LYPLA2 counter: inactive

What do the screens show for `Cc1cccc2[nH]c(CN(C)Cc3nc(CC4CC4)no3)nc12`?
PME-1 inh: inactive; LYPLA1 counter: inactive; RBBP9 inh: inactive; Fam108B counter: inactive; LYPLA2 counter: inactive

How did O=C1/C(=C/C=C/c2ccco2)SC(=S)N1c1ccc(O)cc1 do in these assays?
PME-1 inh: inactive; LYPLA1 counter: inactive; RBBP9 inh: inactive; Fam108B counter: 19; LYPLA2 counter: inactive; Fam108b confirm: inactive

Results for COc1ccc(Nc2nnc(SC(C(=O)Nc3ccc(OC)c(Cl)c3)c3ccccc3)s2)cc1 (stereo not drawn) ?
PME-1 inh: 52; LYPLA1 counter: inactive; RBBP9 inh: inactive; Fam108B counter: 38; LYPLA2 counter: inactive; Fam108b confirm: 25

How did COc1ccc(O)c(-c2cc(-c3cccc(Br)c3)n[nH]2)c1 do in these assays?
PME-1 inh: 42; LYPLA1 counter: inactive; RBBP9 inh: inactive; Fam108B counter: 18; LYPLA2 counter: inactive; Fam108b confirm: inactive

How did CC(C)C(C(=O)O)N1C(=O)/C(=C/C=C/c2ccco2)SC1=S (stereo not drawn) do in these assays?
PME-1 inh: inactive; LYPLA1 counter: inactive; RBBP9 inh: inactive; Fam108B counter: 38; LYPLA2 counter: inactive; Fam108b confirm: inactive

What do the screens show for `CCc1nc2ccccc2n1CC(=O)OCC(=O)N(CC(C)C)c1c(N)n(Cc2ccccc2)c(=O)[nH]c1=O`?
PME-1 inh: inactive; LYPLA1 counter: inactive; Fam108B counter: inactive; LYPLA2 counter: inactive

What do the screens show for `N#C/C(N=Nc1ccccc1O)=N\Nc1ccccc1O`?
PME-1 inh: 32; LYPLA1 counter: inactive; Fam108B counter: 39; LYPLA2 counter: inactive; Fam108b confirm: 40; Fam108b inh: inactive

What do the screens show for `COc1cc(NC(=O)CN2C(=O)COc3ccc(S(=O)(=O)N4CCOCC4)cc32)cc(OC)c1`?
PME-1 inh: inactive; LYPLA1 counter: inactive; Fam108B counter: inactive; LYPLA2 counter: inactive

What do the screens show for `Cc1cc(/C=C(/C#N)c2nc3ccccc3[nH]2)c(C)n1-c1cccc([N+](=O)[O-])c1`?
PME-1 inh: inactive; LYPLA1 counter: inactive; RBBP9 inh: inactive; Fam108B counter: 25; LYPLA2 counter: inactive; Fam108b confirm: inactive

How did CCc1ccc(NC(=O)C(=O)NNC(=O)COc2cccc(OC)c2)cc1 do in these assays?
PME-1 inh: inactive; LYPLA1 counter: inactive; RBBP9 inh: inactive; Fam108B counter: inactive; LYPLA2 counter: inactive

What do the screens show for `O=C(Nc1c2c(nn1-c1ccc([N+](=O)[O-])cc1)CS(=O)(=O)C2)c1ccccc1F`?
PME-1 inh: inactive; LYPLA1 counter: inactive; Fam108B counter: inactive; LYPLA2 counter: inactive

Results for CCN(CC(=O)Nc1c(F)cccc1F)C(=O)CCCOc1ccc(OC)cc1 ?
PME-1 inh: inactive; LYPLA1 counter: inactive; Fam108B counter: inactive; LYPLA2 counter: inactive

How did Cc1ccc(-c2csc3nc(C(C)C)oc(=O)c23)c(C)c1 do in these assays?
PME-1 inh: inactive; LYPLA1 counter: inactive; RBBP9 inh: inactive; Fam108B counter: 67; LYPLA2 counter: inactive; Fam108b confirm: 66; Fam108b inh: 50

What do the screens show for `COCCNC(=O)C1Cc2cc(S(=O)(=O)N3CCCC3)ccc2N1C(C)=O` (stereo not drawn)?
PME-1 inh: inactive; LYPLA1 counter: inactive; Fam108B counter: inactive; LYPLA2 counter: inactive

Results for COc1cccc(NS(=O)(=O)c2ccc3c(c2)C2C=CCC2C(c2ccc(C(=O)O)cc2)N3)c1 (stereo not drawn) ?
PME-1 inh: inactive; LYPLA1 counter: inactive; RBBP9 inh: inactive; Fam108B counter: 43; LYPLA2 counter: inactive; Fam108b confirm: inactive

How did CN(C)CCCN1C(=O)C2CCc3[nH]c4ccccc4c3C2C1=O (stereo not drawn) do in these assays?
PME-1 inh: inactive; LYPLA1 counter: inactive; RBBP9 inh: inactive; Fam108B counter: inactive; LYPLA2 counter: inactive

How did COc1ccc(N2CCN(C(=O)COc3ccc4c(C)cc(=O)oc4c3C)CC2)cc1 do in these assays?
PME-1 inh: inactive; LYPLA1 counter: inactive; Fam108B counter: inactive; LYPLA2 counter: inactive

Results for CCN(CC)CCCNC(=O)c1csc(Nc2cccc3ccccc23)n1 ?
PME-1 inh: inactive; LYPLA1 counter: inactive; Fam108B counter: inactive; LYPLA2 counter: inactive
